The record followed here is ChEMBL document CHEMBL4229369, “Design, synthesis and antitubercular evaluation of benzothiazinones containing a piperidine moiety” (Eur J Med Chem, 2018).

Converted amounts (≈) assume the structure as drawn.

The test system of data set [1] is Mycobacterium tuberculosis. Put plainly: Antitubercular activity against Mycobacterium tuberculosis H37Rv ATCC27395 after 7 days by Alamar blue assay. Type of data set: functional. The conditions noted are these: 168 h. Summed up:
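Inoculum grown to late log phase in Middlebrook 7H9 with 0.2% glycerol, 0.05% Tween 80 and 10% ADC, then washed in PBS, filtered through 8 µm to remove clumps and frozen at -80 °C. Twofold compound dilutions in 7H9-ADC-TG with 2 × 10⁵ CFU per well, 37 °C. Alamar blue and Tween 80 added on day 7, read after 16-24 h (ex 530/em 590 nm). MIC is the lowest concentration giving ≥90% fluorescence reduction versus bacterium-only controls.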
(Resazurin is reduced to fluorescent resorufin, in cell work by metabolically active cells.)

The nature of data set [2]: Tmax in ICR mouse at 50 mg/kg, po administered as single dose by HPLC analysis. The conditions noted are these: in vivo. Type of data set: ADME, organism-based. Summed up:
(§1)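 SPF female ICR mice (20-25 g), fasted overnight, 3 per group; single oral dose 50 mg/kg as suspension in 0.5% CMC. Jugular vein blood at 0.25, 0.5, 1, 2, 4, 6, 8 and 24 h; serum stored at −20 °C, protein removed with acetonitrile, supernatant dried, redissolved in acetonitrile and analysed by HPLC. Parameters derived directly from the experimental data.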

A short description of data set [3]: Cmax in ICR mouse at 50 mg/kg, po administered as single dose by HPLC analysis. The data set is classed as ADME, organism-based. Also on record: dose 50 mg/kg, route oral. The conditions noted are these: in vivo. Summed up: as §1
A short description of data set [4]: MRT in ICR mouse at 50 mg/kg, po administered as single dose by HPLC analysis. The data set is classed as ADME, organism-based. The conditions noted are these: in vivo. Summed up:
as §1

Data set [5] in a line: Half life in ICR mouse at 50 mg/kg, po administered as single dose by HPLC analysis. The data set is classed as ADME, organism-based. The conditions noted are these: in vivo. In short, it runs like this:
as §1

A short description of data set [6]: AUC (0 to infinity) in ICR mouse at 50 mg/kg, po administered as single dose by HPLC analysis. Type of data set: ADME, organism-based. On the set-up: dose 50 mg/kg, route oral, time infinity. The note with it: in vivo. Summed up:
as §1

The term MIC90 denotes the lowest concentration that inhibits either 90% of growth or 90% of the strains tested, depending on the study. The low end stands for higher susceptibility, the high end for lower susceptibility. In turn, `O=c1nc(N2CCC(CN3CCCC3)CC2)sc2c([N+](=O)[O-])cc(C(F)(F)F)cc12` had an MIC90 in data set [1] of 3.58 µg/mL (≈ 8.09 µM).
In data set [1], `O=c1nc(N2CCN(CC3CCCCC3)CC2)sc2c([N+](=O)[O-])cc(C(F)(F)F)cc12` [MACOZINONE] returned an MIC90 of less than 0.016 µg/mL.
`CCN(CC)CC1CCN(c2nc(=O)c3cc(C(F)(F)F)cc([N+](=O)[O-])c3s2)CC1` came in with an MIC90 in data set [1] of 1.82 µg/mL (≈ 4.11 µM).
Molecule `O=c1nc(N2CCC(NC3CCCCC3)CC2)sc2c([N+](=O)[O-])cc(C(F)(F)F)cc12` returned an MIC90 in data set [1] of 0.959 µg/mL (≈ 2.1 µM).
Turning to `NNC(=O)c1ccncc1` [ISONIAZID], the MIC90 in data set [1] came out at 0.037 µg/mL (≈ 0.27 µM). Against the preceding molecule, the MIC90 is about 26-fold lower.
In turn, `CC1CCN(CC2CCN(c3nc(=O)c4cc(C(F)(F)F)cc([N+](=O)[O-])c4s3)CC2)CC1` returned an MIC90 in data set [1] of 0.488 µg/mL (≈ 1.04 µM).
One may read the Tmax as the time at which the peak concentration occurs. Broadly, the Cmax is the highest concentration seen after dosing. Broadly, the MRT is a mean duration of stay, worked out from the concentration-time curve. The half-life is the time needed for the level to fall by half in the phase considered. Low readings indicate rapid decline, high ones slow decline. In general, AUC(0-inf) refers to total exposure, with the tail of the curve extrapolated. High values mean high exposure, low ones low exposure. Turning to `O=c1nc(N2CCC(CN3CCC(C(F)(F)F)CC3)CC2)sc2c([N+](=O)[O-])cc(C(F)(F)F)cc12`, the Tmax in data set [2] turned out to be 0.25 h. In addition, the highest level in data set [3] (Cmax) was 1160 ng/mL. In addition, the MRT in data set [4] worked out at 4.26 h. The same molecule showed a half-life in data set [5] of 3.3 h. The AUC(0-inf) in data set [6] stood at 2490 ng·h/mL. The MIC90 in data set [1] is less than 0.016 µg/mL.
The molecule `O=c1nc(N2CCC(CN3CCCCC3)CC2)sc2c([N+](=O)[O-])cc(C(F)(F)F)cc12` displayed an MIC90 in data set [1] of 0.481 µg/mL (≈ 1.05 µM).
With `O=c1nc(N2CCC(CN3CCCCCC3)CC2)sc2c([N+](=O)[O-])cc(C(F)(F)F)cc12`, the MIC90 in data set [1] came out at 1.32 µg/mL (≈ 2.81 µM).
On the same count and under the same terms, then `CC1CCCN(CC2CCN(c3nc(=O)c4cc(C(F)(F)F)cc([N+](=O)[O-])c4s3)CC2)C1` (stereo unspecified), with 0.241 µg/mL (≈ 0.512 µM); and `O=c1nc(N2CCC(CN3CCC(O)CC3)CC2)sc2c([N+](=O)[O-])cc(C(F)(F)F)cc12`, with 1.96 µg/mL (≈ 4.15 µM); and `CN(C1CCCCC1)C1CCN(c2nc(=O)c3cc(C(F)(F)F)cc([N+](=O)[O-])c3s2)CC1`, with 0.973 µg/mL (≈ 2.07 µM).
Turning to `CC1CCCCN1CC1CCN(c2nc(=O)c3cc(C(F)(F)F)cc([N+](=O)[O-])c3s2)CC1` (stereo unspecified), the MIC90 in data set [1] turned out to be 1.92 µg/mL (≈ 4.08 µM).
Turning to `CN1CCN(CC2CCN(c3nc(=O)c4cc(C(F)(F)F)cc([N+](=O)[O-])c4s3)CC2)CC1`, the MIC90 in data set [1] amounted to 7.84 µg/mL (≈ 16.6 µM).
For `CO[C@H]1/C=C/O[C@@]2(C)Oc3c(C)c(O)c4c(O)c(c(/C=N/N5CCN(C)CC5)c(O)c4c3C2=O)NC(=O)/C(C)=C\C=C\[C@H](C)[C@H](O)[C@@H](C)[C@@H](O)[C@@H](C)[C@H](OC(C)=O)[C@@H]1C` [RIFAMPIN], the MIC90 in data set [1] is 0.084 µg/mL (≈ 0.102 µM).
Same read-out and setting: next, `O=c1nc(N2CCC(CN3CCC4(CC3)OCCO4)CC2)sc2c([N+](=O)[O-])cc(C(F)(F)F)cc12`: 3.71 µg/mL (≈ 7.21 µM).
